# PAFAH2 FP inh: PAFAH2 (human) inhibition | recombinant PAFAH2, FP-rhodamine activity probe, fluorescence polarization | 340,000 tested, 0.99% active | inhibition, % at 3.39 µM | Q99487;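 active = inhibition above the mean over all tested compounds plus 3 SD, cut at about 30% in these data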;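 note: inhibitors block probe labeling of enzyme so polarization drops; 0% = enzyme with DMSO and 100% = wells lacking PAFAH2 protein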
# pPAFAH inh: pPAFAH (human) enzyme inhibition; Q13093; recombinant pPAFAH, FP-rhodamine probe fluorescence polarization; inhibition, % at 3.39 µM; 330,000 tested, 1.5% active;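 active = inhibition above the mean inhibition across the screen plus 3 SD, cut at about 25% in these data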;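 note: inhibitors block binding of the rhodamine activity-based probe so polarization drops; 0% = enzyme with DMSO and 100% = wells lacking pPAFAH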
# GRIN3A LBD mod: modulates the human NR3A ligand-binding domain | NR3A LBD differential scanning fluorimetry, Tm shift; 0% = protein alone, 100% = glycine-bound protein | Tm shift relative to glycine control, % at 25 µM | 340,000 tested, 2.5% active | AID 1259313;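 active = melting temperature shift of at least 10% of the positive control shift, at one fixed dose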
# PAFAH1B2 FP inh: inhibitors of human PAFAH1B2; P68402; recombinant PAFAH1B2, FP-rhodamine activity probe, fluorescence polarization; inhibition, % at 3.39 µM; 340,000 tested, 1.2% active; AID 492953;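 active = inhibition above the mean of all tested compounds plus 3 SD, cut at about 24% in these data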;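 note: 0% = enzyme with DMSO and 100% = wells lacking PAFAH1B2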
# Target sequence (P68402 whole entry, looked up): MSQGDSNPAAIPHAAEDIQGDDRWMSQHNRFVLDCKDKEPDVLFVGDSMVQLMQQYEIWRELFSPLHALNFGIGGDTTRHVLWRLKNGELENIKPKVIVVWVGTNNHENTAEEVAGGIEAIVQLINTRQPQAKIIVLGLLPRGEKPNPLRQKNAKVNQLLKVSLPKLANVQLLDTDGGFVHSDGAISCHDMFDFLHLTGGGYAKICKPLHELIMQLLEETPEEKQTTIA
# PAFAH1B3 FP inh: PAFAH1B3 (human) inhibition. AID 492972. 340,000 tested, 0.28% active. recombinant PAFAH1B3, FP-rhodamine probe, fluorescence polarization. Q15102. inhibition, % at 3.39 µM;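 active = inhibition above the screen-wide average of all tested compounds plus 3 SD, cut at about 25% in these data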;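 note: 0% = enzyme with DMSO only and 100% = wells lacking PAFAH1B3 protein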
# Target sequence (Q15102 whole entry, looked up): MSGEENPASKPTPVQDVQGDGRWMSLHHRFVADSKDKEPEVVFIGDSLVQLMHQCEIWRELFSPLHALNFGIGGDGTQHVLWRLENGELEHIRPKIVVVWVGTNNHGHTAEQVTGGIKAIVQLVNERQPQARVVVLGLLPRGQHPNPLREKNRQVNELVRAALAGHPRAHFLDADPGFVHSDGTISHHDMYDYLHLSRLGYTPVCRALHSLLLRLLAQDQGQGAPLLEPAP
# UCH37 DUB inh: inhibitors of human deubiquitinating enzyme UCH37; inhibition, % (no concentration beside the values); 330,000 tested, 0.33% active; purified proteasome/UCH37, Ub-AMC cleavage fluorescence; Q9Y5K5; AID 588478;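 active = mean inhibition over replicate wells above about 20%, limit read from the data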;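 note: 0% = compound-free wells with enzyme and 100% = wells lacking proteasome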
#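 Material: human UCH37 enzyme supplied as purified proteasome complex. Measure: % inhibition of Ub-AMC cleavage fluorescence. Medium: pH 7.4 Tris-HCl (50 mM) with ovalbumin, ATP-MgCl2, DTT. Times: 30 min preincubation with enzyme, 25 min cleavage at room temperature. Detection: AMC fluorescence intensity at 355/460 nm.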
# An asterisk follows results filed as active; i = inactive; nt = no result shown. Only some compounds are listed: those with a hit (about 4.8% of all), similar ones and a draw of the others.
SMILES,PAFAH2 FP inh,pPAFAH inh,GRIN3A LBD mod,PAFAH1B2 FP inh,PAFAH1B3 FP inh,UCH37 DUB inh
Cc1ccnc(SCCn2c(N3CCC(C)CC3)nc3c2c(=O)[nH]c(=O)n3C)n1,4,nt,13*,1,0,nt
COc1cc(Cl)cc(C(c2c(C(=O)O)[nH]c3ccccc23)c2c(C(=O)O)[nH]c3ccccc23)c1O,8,12,22*,83*,15,7
Cc1ccc(-c2ccc(C=N/N=C3/NC(=O)C(CC(=O)O)S3)o2)c([N+](=O)[O-])c1 (stereo not given),nt,nt,nt,nt,nt,25*
Oc1[nH]c2ccccc2c1N=Nc1ccccc1,-4,1,-8,0,1,6
CNC(=O)C(=O)NN=Cc1cccnc1,nt,nt,nt,nt,nt,5
O=C(CCC(=O)Nc1ccc(Cl)cc1)NN=Cc1ccc2c(c1)OCO2,nt,nt,nt,nt,nt,0
Oc1ccccc1-c1cc(-c2cccc(F)c2)n[nH]1,-18,-8,8,0,-9,4
O=C1NC(=Nc2cccc(O)c2)S/C1=C\c1cccnc1,4,6,8,-2,3,nt
Cn1c(=O)c2c(nc(NC3CCCCC3)n2CC(=O)C23CC4CC(CC(C4)C2)C3)n(C)c1=O,7,2,-9,25*,-6,1
O=S(=O)(c1cccc(C(F)(F)F)c1)c1ccc(O)cn1,-7,4,11*,2,0,2
O=C(NN=Cc1ccc(Br)cc1)c1ccc(Br)o1,nt,nt,nt,nt,nt,2
CC1(C)CC1C(=O)Nc1ccc([N+](=O)[O-])cc1Br (stereo not given),4,-2,12*,-1,4,4
COc1cccc(SCc2noc(C(=O)NCCN(C)C)c2C(=O)NCCN(C)C)c1,1,2,-1,0,-2,32*
CC(=NNC(=S)NC1CCCCC1)c1ccc(O)cc1,nt,nt,nt,nt,nt,2
Cc1ccc(-n2c(C)cc(C=c3sc4nc5ccccc5n4c3=O)c2C)cc1,nt,nt,nt,nt,nt,-2
O=C(Nc1nccs1)c1cn(-c2ccccc2)nc1-c1ccccc1,-4,-1,-3,-8,-8,1
COC(=O)NN=Cc1cc(Cl)cc(Cl)c1OCc1ccccc1,nt,nt,nt,nt,nt,3
O=Cc1c(Cl)[nH]c(=O)n1-c1ccccc1,nt,nt,1,nt,nt,5
Brc1ccc(/C=C/C=N/Nc2nc3ccccc3s2)cc1,-8,-1,40*,-5,3,nt
O=C(Nc1ccccc1)Nc1nnc(CSCc2ccccc2Cl)s1,-11,-3,30*,4,5,nt
CC1C=CCC2C(=O)N(c3ccccc3OC(=O)c3cccs3)C(=O)C12 (stereo not given),2,-2,1,4,-1,4
O=C(O)c1cc(S(=O)(=O)Nc2cccc(S(=O)(=O)N3CCCC3)c2)ccc1Cl,-1,nt,0,4,-2,2
Fc1ccc2nc(Nc3ccccc3)sc2c1,3,9,19*,8,4,0
O=C(NC1CC1)C1=C[C@H](C2CC2)C[C@H](OCCCCO)O1,-1,3,-1,6,-1,4
CCOC(=O)c1[nH]c2ccc(Cl)cc2c1NC(=O)/C=C/c1ccc2c(c1)OCO2,-14,0,22*,-2,9,-11
SMILES,PAFAH2 FP inh,pPAFAH inh,GRIN3A LBD mod,PAFAH1B2 FP inh,PAFAH1B3 FP inh,UCH37 DUB inh
Nc1cc(-c2ccc(Cl)cc2)nn1S(=O)(=O)c1cccc2nsnc12,10,8,19*,1,1,2
CC(C)NC(=O)Nc1cccc2c1O[C@H](CN(C)C(=O)NC(C)C)[C@@H](C)CN([C@H](C)CO)C2=O,7,-2,-2,7,14,20*
O=C(Nc1ccc(Nc2ccccc2)cc1)c1c(F)c(F)c(F)c(F)c1F,-5,1,15*,6,7,5
COc1ccccc1NC(=O)COC(=O)c1cc2ccccc2cc1O,0,6,0,-6,1,0
O=C(CN1c2ccccc2Sc2ccccc21)N/N=C/c1ccccc1,4,24,5,9,4,nt
COc1ccc(NC(=O)COc2ccc(-n3cnnn3)cc2)cc1OC,1,nt,11*,3,7,4
Fc1ccc(NC(=S)Nc2cccnc2)cc1Cl,-4,-2,-1,6,6,3
